Laboratory results reported in ChEMBL document CHEMBL1154636, “Exploring the importance of piperazine N-atoms for sigma(2) receptor affinity and activity in a series of analogs of 1-cyclohexyl-4-[3-(5-methoxy-1,2,3,4-tetrahydronaphthalen-1-yl)propyl]piperazine (PB28)” (J Med Chem, 2009).

What was measured:
[1] = Displacement of [3H]DTG form sigma 2 receptor in Wistar Hannover rat liver membrane by radioreceptor binding assay; type: cell membranes
Procedure, shortened: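 Specific binding was defined with DTG (85-96%). IC50 came from six to nine drug concentrations, in two or three experiments with duplicate samples.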

[2] = molecular target: T1, 3-beta-hydroxysteroid-Delta(8),Delta(7)-isomerase (Cavia porcellus, UniProt Q60490); assay: Displacement of [3H](+/-)-emopamil from EBP in Dunkin guinea pig liver membrane by radioreceptor binding assay; type: cell membranes
T1 sequence (Q60490 whole entry): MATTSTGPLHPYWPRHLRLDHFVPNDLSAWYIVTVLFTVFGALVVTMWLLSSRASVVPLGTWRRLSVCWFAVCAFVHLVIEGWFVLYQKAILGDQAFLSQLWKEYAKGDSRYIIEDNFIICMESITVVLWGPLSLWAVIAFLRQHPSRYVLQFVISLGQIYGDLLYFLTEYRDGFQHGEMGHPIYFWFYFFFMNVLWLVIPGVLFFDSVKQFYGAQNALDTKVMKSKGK

[3] = molecular target: Sigma non-opioid intracellular receptor 1 (Cavia porcellus, UniProt Q60492); assay: Displacement of [3H](+)-pentazocine ((+)-[2S-(2R,6R,11R)]-1,2,3,4,5,6-hexahydro-6,11-dimethyl- 3-(3-methyl-2-butenyl)-2,6-methano-3-benzazocine- 8-ol) from sigma 1 receptor in Dunkin guinea pig brain membrane by radioreceptor binding assay; type: cell membranes
Procedure, shortened: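 IC50 came from six to nine concentrations, in two or three experiments with duplicate samples. Compounds were tested as hydrochloride salts, or as methylammonium iodides where applicable.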

[4] = Selectivity ratio of Ki for sigma 1 receptor in Dunkin guinea pig brain membrane to Ki for sigma 2 receptor in Wistar Hannover rat liver membrane; type: cell membranes
Procedure, shortened: (§1)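 Ratios were calculated from Ki values. Sigma-1 Ki was measured with (+)-[3H]-pentazocine on guinea-pig brain membranes without cerebellum. […] Each IC50 came from six to nine concentrations, in two or three experiments with duplicates.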

[5] = Binding affinity to sigma 2 receptor in human SK-N-SH cells; type: cell-based
[6] = test system: SK-N-SH; assay: Inhibition of human SK-N-SH cell proliferation at 100 uM after 48 hrs by MTT assay; type: functional
Procedure, shortened: (§2)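 Human SK-N-SH neuroblastoma cells were grown in RPMI 1640 with 10% FBS, 2 mM glutamine, penicillin/streptomycin, 1 mM pyruvate and 1% non-essential amino acids at 37 °C under 5% CO2. Cells were plated at 10 000/well and dosed next day at 1–100 μM, with solvent (ethanol, DMSO) controls. After 48 h, 0.5 mg/mL MTT was added for 3 h at 37 °C. Formazan was dissolved in DMSO and read at 570 and 630 nm.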

[7] = Selectivity ratio of Ki for sigma 2 receptor in Wistar Hannover rat liver membrane to Ki for sigma 1 receptor in Dunkin guinea pig brain; type: cell membranes; procedure, shortened: as §1
[8] = test system: SK-N-SH; assay: Antiproliferative activity against human SK-N-SH cells after 48 hrs by MTT assay; type: functional, cell-based; procedure, shortened: as §2
[9] = Displacement of [3H]DTG form sigma 2 receptor in rat liver membrane; type: cell membranes
Procedure, shortened: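 IC50 taken from six to nine drug concentrations, two or three experiments with duplicate samples, and converted to Ki. Tested as hydrochloride salts, or as methylammonium iodide salts for the quaternized analogs.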

[10] = Displacement of [3H]DTG form sigma receptor in guinea pig brain; set-up: species or system Cavia porcellus
[11] = molecular target: Sigma non-opioid intracellular receptor 1 (Rattus norvegicus, UniProt Q9R0C9); assay: Displacement of [3H](+/-)-pentazocine from sigma 1 receptor in rat whole brain
Sequence of Sigma non-opioid intracellular receptor 1 (Rattus norvegicus, UniProt Q9R0C9) (Q9R0C9 whole entry): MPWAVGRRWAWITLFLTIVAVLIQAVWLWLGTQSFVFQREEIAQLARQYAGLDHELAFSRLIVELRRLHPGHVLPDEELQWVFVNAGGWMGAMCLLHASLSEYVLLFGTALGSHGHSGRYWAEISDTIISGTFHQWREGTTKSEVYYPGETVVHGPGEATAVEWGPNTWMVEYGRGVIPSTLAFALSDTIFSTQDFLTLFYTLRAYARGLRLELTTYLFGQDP

Sequence of Sigma non-opioid intracellular receptor 1 (Cavia porcellus, UniProt Q60492) (Q60492 whole entry): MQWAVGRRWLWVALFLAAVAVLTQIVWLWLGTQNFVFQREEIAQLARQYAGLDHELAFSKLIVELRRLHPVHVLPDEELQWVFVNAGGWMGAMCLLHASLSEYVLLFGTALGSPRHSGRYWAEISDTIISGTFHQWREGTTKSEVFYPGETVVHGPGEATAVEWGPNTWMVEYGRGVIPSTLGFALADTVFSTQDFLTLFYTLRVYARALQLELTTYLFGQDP

| SMILES | Ki [1] [nM] | Ki [2] [nM] | Ki [3] [nM] | Ratio Ki [7] | also measured |
| --- | --- | --- | --- | --- | --- |
| COc1cccc2c1CCCC2CCCCCN1CCC(C2CCCCC2)CC1 (stereo unspecified) | 72.3 | 49 | 236 |  | Ratio Ki [4]: 3.3 |
| CC(C)=CCN1CC[C@]2(C)c3cc(O)ccc3C[C@H]1[C@H]2C [(+)-PENTAZOCINE] |  |  |  |  | Ki [5]: 1860 nM |
| CC(C(O)c1ccc(O)cc1)N1CCC(Cc2ccccc2)CC1 (racemic) [IFENPRODIL] |  | 10.2 |  |  |  |
| COc1cccc2c1CCCC2CCC[N+]1(C)CC[N+](C)(C2CCCCC2)CC1 (stereo unspecified) | 1710 | 150 | > 5000 |  | inhibition at 100 µM [6]: 30%; Ratio Ki [4]: > 3 |
| C1CCC(N2CCNCC2)CC1 | > 5000 | > 1000 | > 5000 |  |  |
| COc1cccc2c1CCCC2NCCN1CCC(C2CCCCC2)CC1 (stereo unspecified) | 74.7 |  | 0.67 | 111 |  |
| COc1cccc2c1CCCC2CCC(=O)N1CCN(C2CCCCC2)CC1 (stereo unspecified) | 179 | 7.4 | 0.11 | 1630 |  |
| COc1cccc2c1CCCC2CCCN1CCN(C2CCCCC2)CC1 (stereo unspecified) |  |  |  |  | EC50 [8]: 9970 nM; Ki [9]: 0.68 nM |
| COc1cccc2c1CCCC2CCCN1CCNCC1 (stereo unspecified) | 590 | 35.4 | 218 | 2.7 | Ki [10]: > 877 nM |
| C1CCC(N2CCN(C3CCCCC3)CC2)CC1 | 11.5 | 17 | 2.05 | 5.6 | inhibition at 100 µM [6]: 4% |
| COc1cccc2c1CCCC2CCCN1CCOCC1 (stereo unspecified) | 442 |  | 9.1 | 49 |  |
| O=C(C1CCCCC1)N1CCN(C2CCCCC2)CC1 | 201 | 230 | 3.59 | 56 |  |
| COc1cccc2c1CCCC2CCCN1CCCCC1 (stereo unspecified) | 41.2 | 11.1 | 3.38 | 12 | Ki [11]: 18.2 nM |
| C1CCC(CCCN2CCN(C3CCCCC3)CC2)CC1 |  | 4.7 | 0.25 | 19 | EC50 [8]: 52100 nM |
| c1ccc(CCN2CCN(c3ccccn3)CC2)cc1 |  |  |  |  | inhibition at 100 µM [6]: 38% |
| Cc1ccccc1NC(=N)Nc1ccccc1C [DITOLYLGUANIDINE] | 32 |  |  |  |  |
| COc1cccc2c1CCCC2CCCN1CCN(C(=O)C2CCCCC2)CC1 (stereo unspecified) | 304 | 550 | > 5000 |  | Ratio Ki [4]: > 16 |
| CC(=O)N1CCN(C2CCCCC2)CC1 | > 5000 | > 1000 | > 5000 |  |  |
| COc1cccc2c1CCCC2CCCC1CCN(C2CCCCC2)CC1 (stereo unspecified) | 26.6 | 1.46 | 1.1 | 24 | EC50 [8]: 1400 nM |
| CCN1CCN(C2CCCCC2)CC1 | 349 | 64.4 | 62.4 | 5.6 |  |
| COc1cccc2c1CCCC2CCCN1CC[N+](C)(C2CCCCC2)CC1 (stereo unspecified) | 13 | 23 | 338 |  | inhibition at 100 µM [6]: 22%; Ratio Ki [4]: 26 |
| COc1cccc2c1CCCC2CCCN1CCN(CCCC2CCCc3c(OC)cccc32)CC1 (stereo unspecified) | 120 | 470 | > 5000 |  | Ratio Ki [4]: > 42 |
| COc1cccc2c1CCCC2CCCNCC(=O)NC1CCCCC1 (stereo unspecified) | 798 | 1230 | 3910 |  | Ratio Ki [4]: 5 |
| COc1cccc2c1CCCC2CCC[N+]1(C)CCN(C2CCCCC2)CC1 (stereo unspecified) | 6.78 | 32 | 63.7 |  | inhibition at 100 µM [6]: 26%; Ratio Ki [4]: 9.4 |
| CC(=O)N1CCN(C)CC1 | > 10000 | > 1000 | > 5000 |  |  |
| COc1cccc2c1CCCC2CCCN1CCC(C2CCCCC2)CC1 (stereo unspecified) | 18.8 | 7.4 | 143 |  | EC50 [8]: 3640 nM; Ratio Ki [4]: 7.6 |
| COc1cccc2c1CCCC2OCCN1CCC(C2CCCCC2)CC1 (stereo unspecified) | 161 |  | 91 | 1.8 |  |
| COc1cccc2c1CCCC2CCCN1CCC(O)(C2CCCCC2)CC1 (stereo unspecified) | 9.27 | 10.4 | 5.56 | 1.6 | EC50 [8]: 15900 nM |
